# Compound activity (PubChem BioAssay)
# MT1-MMP act inh: blockers of MT1-MMP proenzyme processing, primary screen, HT1080 RFP-PRO-GFP cells, GFP/RFP fluorescence; GFP/RFP ratio fluorescence, overnight; percent of plate control window, DMSO zero; GFP/RFP ratio change, % at 20 µM; actives 0.061% (n = 360,000);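 active means GFP/RFP ratio change of at least 30% with cell ATP level not reduced by more than half and red fluorescence within 50% of control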
#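 Assay system: RFP-PRO-GFP reporter HT1080 cells; read-out basis: GFP/RFP fluorescence ratio; benchmarks: DMSO wells and RFP-L50D-GFP cells; doses: 20 µM single dose, 1% DMSO; schedule: overnight cell settling, then overnight compound exposure, 37 °C, 5% CO2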
# Rev-erbA mod: modulators of Rev-erb alpha DNA binding, primary screen, biochemical, FITC-DNA, fluorescence polarization, uHTS. Rev-erbα–FITC-DNA binding, 90 min. actives 0.79% (n = 370,000). AID 1259318, 2017. activity, % at 10 µM;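 active means activity above about 14%, limit read from the data; passing the limit was not always enough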;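 further: 0% = DMSO wells with 35 nM protein and 100% = DMSO wells with 750 nM protein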
# NR2E3 ag-1: inhibitors of NR2E3-RetCOR corepressor binding, primary screen, NR2E3 agonist project, biochemical, TR-FRET, GST-NR2E3, biotin-RetCOR | Photoreceptor-specific nuclear receptor (Homo sapiens), Q9Y5X4 | actives 0.12% (n = 320,000) | 1536-well | inhibition of corepressor binding, % at 4.78 µM;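 active means percent inhibition above the cutoff of mean plus 3 SD of all tested compounds, set per screening campaign, cut at about 20% in these data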;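 further: 0% = DMSO wells and 100% = biotin wells as full block of FRET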
# Target sequence (Q9Y5X4 whole entry, looked up): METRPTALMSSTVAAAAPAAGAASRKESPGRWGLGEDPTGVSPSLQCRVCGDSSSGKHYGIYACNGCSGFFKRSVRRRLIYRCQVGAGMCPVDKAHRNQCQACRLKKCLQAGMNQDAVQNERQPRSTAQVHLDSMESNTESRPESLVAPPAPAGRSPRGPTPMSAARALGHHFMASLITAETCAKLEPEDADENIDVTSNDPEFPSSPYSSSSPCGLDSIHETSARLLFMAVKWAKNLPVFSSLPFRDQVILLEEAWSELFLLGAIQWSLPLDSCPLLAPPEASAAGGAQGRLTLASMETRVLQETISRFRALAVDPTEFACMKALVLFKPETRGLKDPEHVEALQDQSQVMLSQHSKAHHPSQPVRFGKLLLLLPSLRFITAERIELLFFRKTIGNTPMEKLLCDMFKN
#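 Test system – NR2E3–RetCOR corepressor complex · Quantity – NR2E3 fusion 1.35 nM · Buffer or medium – Tris pH 7.5 · Incubation – Compound–protein incubation for 5 h at 4 °C · Technique – TR-FRET, Eu(K)-anti-GST donor, streptavidin-D2 acceptor, ex 340, em 617/671 nm · Evaluation – percent inhibition of 671/617 nm emission ratio versus biotin and DMSO controls · Plate – 1536-well format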
# PG9 Ab binder: binders of HIV-1 gp120 antibody PG9, primary screen, biochemical, TR-FRET. HIV-1 gp120 / PG9 antibody interaction. TR-FRET gp120-PG9 antibody binding. inhibition, % at 6.7 µM. actives 0.43% (n = 360,000); in the data active means inhibition above about 8.5%
# SKN-1 block: suppressors of acrylamide-induced Pgst-4::GFP reporter in worms, primary screen, SKN-1 inhibitor project, whole organism, uHTS, GFP/RFP fluorescence ratio, strain VP596 | C. elegans VP596 Pgst-4::GFP/RFP ratio, 24 h | actives 0.49% (n = 360,000) | inhibition, % at 21.8 µM;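 active means interference check ratio from 0.5 to 1.5 plus GFP to RFP signal ratio inhibition reaching or exceeding a fixed threshold, cut at about 30% in these data, passing the limit was not always enough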
# NR2E3 ag-2: NR2E3 agonists in two-hybrid cells, primary screen, cell-based, luminescence, CHO-S, Gal4-NCOR/VP16-NR2E3; Photoreceptor-specific nuclear receptor (Homo sapiens), Q9Y5X4; luciferase; inhibition of corepressor binding, % at 3.98 µM; actives 0.35% (n = 360,000); AID 602229, 2012;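 active means inhibition above the mean of all tested compounds plus 3 SD, cut at about 70% in these data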;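 further: 0% = DMSO with NR2E3 transfected cells and 100% = cells lacking NR2E3 construct; higher means lower luciferase signal from less NR2E3 corepressor binding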
# NR1D1 mod conf: modulators of Rev-erb alpha DNA binding, confirmation, biochemical, FITC-DNA, fluorescence polarization, single point; actives 61% (n = 3,000); shares compounds with Rev-erbA mod; 90 min; activation, % at 25 µM;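 active means activation at or above a set limit, or at least 3 SD above the negative control mean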;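 further: 0% = 35 nM protein with DMSO and 100% = 750 nM protein high control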
# RORg counter: modulation of RORgamma DNA binding, dose response, counter-screen for Rev-erb alpha modulator project, biochemical, fluorescence polarization, FITC-DNA | AID 1259320, 2017 | shares compounds with Rev-erbA mod | purified RORgamma protein-FITC-DNA binding | IC50, µM | actives 8% (n = 910);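 active means Compounds whose fitted half-maximal concentration for disrupting protein-DNA binding is below 10 micromolar; the record names Rev-erb in its text, so the target is in doubt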
# Active calls of the source: *; / = no result given. Shown are actives, neighbours in structure and some others; about 1.9% of the full set was active somewhere.
SMILES,MT1-MMP act inh,Rev-erbA mod,NR2E3 ag-1,PG9 Ab binder,SKN-1 block,NR2E3 ag-2,NR1D1 mod conf,others
CN(C)c1ccc(/C=C/c2cc[n+](C)cc2)cc1,-67,28*,11,-22,78,1,44*,RORg counter=>40
CNC(=O)c1ccsc1NC(=O)c1sc2ccccc2c1Cl,8,96*,-4,-1,18,-41,72*,RORg counter=>40
COc1ccc2cc(C(=O)NC3CCCCC3)c(=O)oc2c1,5,42*,/,-2,-17,-15,19*,
CCc1ccc(-c2cc3c(=O)n(CC(=O)N4CCCC4)nc(C)n3n2)cc1,-1,49*,-2,-1,2,18,20*,
C=CCN1C(=O)c2n[nH]c(C(C)C)c2C1c1ccccc1 (stereo unspecified),/,-7,/,0,/,/,/,
O=C(CCSc1nnc2scc(-c3ccccc3)n12)Nc1nc(-c2ccccc2)ns1,0,24*,-2,0,-14,-7,46*,RORg counter=>40
COc1ccc2oc(C(=O)OC(C)C(=O)N(C)c3ccccc3)c(C)c2c1 (stereo unspecified),3,-3,-3,-1,5,-20,/,
COC(=O)c1ccc2nc(-c3ccccc3)c(Cc3ccccc3C(F)(F)F)n2c1,-5,22*,/,1,2,-18,19*,
COc1cccc(OC)c1NC(=O)Cc1nn(C)c(=O)c2ccccc12,2,-8,4,-3,-6,7,/,
Cc1ccc2nc(-c3cccc(Br)c3)cc(C(=O)NCC3CCCO3)c2c1 (stereo unspecified),3,24*,1,-3,-9,-14,9,
CCOC(=O)c1sc(NC(=S)NC(=O)c2ccc(OC)cc2)nc1C,2,83*,-3,0,9,-31,65*,RORg counter=>40
CN(C)c1ccc(N=C/C=C2/N(C)c3ccccc3C2(C)C)cc1,-12,25*,/,-21,20,-13,16,
Cc1cc2n(n1)C(c1cn(-c3ccccc3)nc1C)Nc1ccccc1-2 (stereo unspecified),0,29*,0,0,18,-10,5,
N#Cc1c(NC(=O)c2ccccc2)sc2c1CCCCC2,4,-9,2,0,9,-98,/,
CCCn1c(N)c(C(=O)CSc2nc3ccccc3c(=O)n2Cc2ccccc2)c(=O)[nH]c1=O,-5,74*,0,1,10,-3,61*,
Cc1ccc(N=Cc2c(O)c3ccccc3oc2=O)c(C)c1,-8,46*,-2,1,-18,-19,25*,
CCOC(=O)/C(C#N)=C/Nc1cc(F)ccc1C,0,0,4,2,9,-2,/,
O=C(Nc1nc2ccc(Cl)cc2s1)c1cccc(N2C(=O)CCC2=O)c1,2,43*,-5,1,6,-56,7,
COC(=O)CCC(=O)c1oc2ccc(Cl)cc2c1NC(=O)CCCN1C(=O)c2ccccc2C1=O,2,41*,2,1,-6,7,28*,
Cc1ccc(N2C(=O)c3cccc4c(N)ccc(c34)C2=O)c2cccnc12,-135,126*,-1,-1,-8,-23,131*,
CCCCCCCCN1C(=O)[C@@H](CC(=O)N2CCSCC2)C[C@@]2(C(=O)OC)C1=C[C@H](C(C)(C)C)O[C@@H]2C,/,-1,/,0,/,/,/,
COc1cccc2c1C(=O)c1c(O)c3c(c(O)c1C2=O)C[C@@](O)(C(=O)CO)C[C@@H]3O[C@H]1C[C@H](N)[C@H](O)[C@H](C)O1,14,-3,1,-14,74,-71,/,
Cc1cc(Br)cc2c(C(=O)NCC3CCCO3)cc(-c3ccccc3)nc12 (stereo unspecified),1,8,4,3,8,-21,/,
N#Cc1ccc2nc(-c3ccc(CN4CCC(n5cc(-c6ccccc6)[nH]c5=O)CC4)cc3)c(-c3ccccc3)nc2c1,/,-1,/,0,/,/,/,
Fc1ccc(-c2nc3ccc(Br)cn3c2Cc2cccc(Cl)c2)cc1,-6,28*,/,5,2,-22,14*,
SMILES,MT1-MMP act inh,Rev-erbA mod,NR2E3 ag-1,PG9 Ab binder,SKN-1 block,NR2E3 ag-2,NR1D1 mod conf,others
O=C(C(=O)N1CCN(C(=O)C2CCC2)CC1)c1cccc(C(F)(F)F)c1,/,2,/,-1,/,/,/,
Cc1cc2cccc(C)c2nc1SCC(=O)NCC1CCCO1 (stereo unspecified),-5,4,6,-1,-3,-28,/,
COC(=O)[C@]12C[C@H](CC(=O)N3CCC(c4ccccc4)CC3)C(=O)N(Cc3ccc4c(c3)OCO4)C1=C[C@H](C(C)(C)C)O[C@@H]2C,/,4,/,-1,/,/,/,
Cc1cccc(N2CCN(S(=O)(=O)c3ccc4c(c3)n(C)c(=O)c(=O)n4C)CC2C)c1 (stereo unspecified),-16,-8,3,0,2,17,/,
CCOC(=O)CN1CCCc2nc(C)c(C)cc21,/,2,/,-1,/,/,/,
CN(C)/C=N/c1c(C#N)cnn1-c1ccccc1,7,-3,0,0,7,-16,/,
CN1/C(=C\C=C2/SC(=S)NC2=O)C(C)(C)c2ccccc21,-14,37*,1,-6,75,2,19*,
Cc1cccc2cc(C#N)c(NCCNC(=O)NC3CCCCC3)nc12,0,62*,-1,1,-10,1,31*,RORg counter=>40
CCOc1cccc2cc(-c3cn4cc(C)ccc4n3)c(=O)oc12,-4,53*,1,3,26,-42,25*,
CCCCN1C(=O)/C(=C2/Sc3ccccc3N2C)S/C1=N\c1ncn[nH]1,-10,72*,-1,-2,1,-3,1,
CC(C)NC(=O)/C(C#N)=C/c1ccc(N(C)C)o1,-57,25*,-17,-30,21,-22,7,
Cc1ccc(CN2CCCCC(NC(=O)c3ccc(Br)cc3)C2=O)cc1 (stereo unspecified),/,5,/,/,/,/,/,
CCC(=NNc1ccc([N+](=O)[O-])cc1[N+](=O)[O-])c1ccccc1,19,0,/,1,2,-10,/,
COc1ccc(-c2ccc(C(=O)NCCN(C)C)c3occc23)c(C)c1,5,0,/,0,17,-2,/,
